Blank lines part the entries; values can stand above or below the compound they belong to.
Tests used:
[1] = molecular target: T1, Vent(exo−) DNA polymerase (Thermococcus litoralis, UniProt P30317, D141A/E143A); settings: screening with eight different DNA polymerases; cited from earlier work
T1 sequence (P30317 with tags, fused parts or gaps D141A/E143A): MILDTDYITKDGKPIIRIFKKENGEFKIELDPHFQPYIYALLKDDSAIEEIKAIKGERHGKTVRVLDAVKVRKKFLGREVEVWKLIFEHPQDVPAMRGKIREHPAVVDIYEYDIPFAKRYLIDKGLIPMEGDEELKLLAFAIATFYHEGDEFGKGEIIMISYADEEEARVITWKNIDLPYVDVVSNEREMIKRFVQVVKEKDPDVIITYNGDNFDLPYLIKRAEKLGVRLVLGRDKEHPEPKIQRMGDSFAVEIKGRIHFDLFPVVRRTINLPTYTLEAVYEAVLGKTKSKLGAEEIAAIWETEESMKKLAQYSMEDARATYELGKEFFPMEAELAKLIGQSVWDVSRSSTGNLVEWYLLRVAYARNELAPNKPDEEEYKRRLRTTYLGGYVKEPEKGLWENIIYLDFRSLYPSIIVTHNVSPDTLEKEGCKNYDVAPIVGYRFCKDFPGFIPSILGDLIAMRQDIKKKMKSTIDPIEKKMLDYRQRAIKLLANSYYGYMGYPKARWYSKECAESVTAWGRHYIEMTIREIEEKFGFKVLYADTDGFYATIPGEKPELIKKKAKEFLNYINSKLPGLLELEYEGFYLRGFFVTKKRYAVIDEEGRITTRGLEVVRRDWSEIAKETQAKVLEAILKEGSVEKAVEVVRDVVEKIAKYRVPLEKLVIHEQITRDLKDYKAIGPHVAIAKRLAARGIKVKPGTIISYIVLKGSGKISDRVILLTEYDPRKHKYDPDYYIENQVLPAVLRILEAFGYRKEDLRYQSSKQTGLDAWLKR

[2] = UV deprotection studies of 5′-O-TBS derivatives; assay type: physicochemical; settings: for DT1/2 (deprotection half-life time) at 302 nm / DT1/2 (deprotection half-life time) at 365 nm: 1 mM in methanol, 0.5 mW transilluminator, triplicate
Summary of the method: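 The test compound, in methanol at 1 mM in a scintillation vial, was irradiated with a 0.5 mW transilluminator at 302 or 365 nm. Aliquots taken at time intervals went to reverse-phase HPLC to follow loss of starting material and appearance of the deprotected product (loss of the 2-nitrobenzyl group). DT1/2 is the time at 50% deprotection, read from kinetic plots. Each compound was run in triplicate.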

[3] = molecular target: T1, Vent(exo−) DNA polymerase; test: PEP; assay type: biochemical
Bst DNA polymerase [4] = molecular target: T2, Bst DNA polymerase (Geobacillus stearothermophilus, UniProt P52026); test: PEP; assay type: biochemical, Bacillus stearothermophilus
T2 sequence (P52026 289-876 limits assumed): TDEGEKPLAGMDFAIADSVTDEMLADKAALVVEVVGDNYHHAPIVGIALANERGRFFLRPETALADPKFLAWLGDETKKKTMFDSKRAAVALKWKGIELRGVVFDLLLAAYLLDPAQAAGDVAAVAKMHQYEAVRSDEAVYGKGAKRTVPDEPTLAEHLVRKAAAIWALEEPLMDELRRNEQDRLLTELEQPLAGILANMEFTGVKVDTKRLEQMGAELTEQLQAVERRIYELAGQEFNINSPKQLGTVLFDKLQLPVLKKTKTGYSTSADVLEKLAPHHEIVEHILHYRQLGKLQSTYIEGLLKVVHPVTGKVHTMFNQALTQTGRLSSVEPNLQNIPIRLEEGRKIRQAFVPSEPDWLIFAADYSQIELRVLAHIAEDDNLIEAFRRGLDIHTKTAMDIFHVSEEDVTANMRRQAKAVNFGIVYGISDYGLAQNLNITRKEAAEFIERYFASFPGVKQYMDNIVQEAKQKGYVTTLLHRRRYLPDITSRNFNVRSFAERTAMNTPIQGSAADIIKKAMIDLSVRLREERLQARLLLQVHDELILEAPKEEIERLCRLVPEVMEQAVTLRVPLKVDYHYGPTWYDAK

[5] = molecular target: T3, DeepVent(exo−) DNA polymerase (Pyrococcus sp. GB-D, UniProt Q51334, D141A/E143A); test: PEP; assay type: biochemical, Pyrococcus species GB-D
T3 sequence (Q51334 with tags, fused parts or gaps D141A/E143A): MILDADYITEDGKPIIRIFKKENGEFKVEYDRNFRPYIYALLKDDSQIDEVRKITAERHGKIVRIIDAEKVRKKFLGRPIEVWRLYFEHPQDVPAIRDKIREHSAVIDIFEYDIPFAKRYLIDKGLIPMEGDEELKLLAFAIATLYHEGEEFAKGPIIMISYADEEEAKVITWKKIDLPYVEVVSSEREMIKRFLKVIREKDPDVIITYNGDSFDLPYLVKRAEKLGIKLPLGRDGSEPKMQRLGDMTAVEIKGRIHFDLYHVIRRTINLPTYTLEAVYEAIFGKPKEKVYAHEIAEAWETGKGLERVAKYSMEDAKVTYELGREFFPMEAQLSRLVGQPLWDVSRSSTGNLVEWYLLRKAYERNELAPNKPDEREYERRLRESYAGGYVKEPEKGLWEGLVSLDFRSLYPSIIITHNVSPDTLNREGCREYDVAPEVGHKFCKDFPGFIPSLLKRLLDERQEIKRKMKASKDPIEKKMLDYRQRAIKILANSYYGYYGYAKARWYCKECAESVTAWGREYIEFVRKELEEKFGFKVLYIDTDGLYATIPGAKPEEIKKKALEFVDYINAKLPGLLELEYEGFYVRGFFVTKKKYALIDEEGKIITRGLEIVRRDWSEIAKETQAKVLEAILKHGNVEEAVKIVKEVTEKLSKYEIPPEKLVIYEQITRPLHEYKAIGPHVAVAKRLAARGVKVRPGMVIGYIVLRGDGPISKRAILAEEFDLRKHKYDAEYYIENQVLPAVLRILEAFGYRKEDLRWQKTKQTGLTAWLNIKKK

Bst DNA polymerase [6] = molecular target: T2, Bst DNA polymerase; test: Oligonucleotide template assay; assay type: biochemical, Bacillus stearothermophilus; settings: for Incorporation: Bst, five-base poly-thymidine template, high concentrations (100 μM)

Structure (SMILES): C=CCO[C@H]1C[C@H](n2cnc3c(N)ncnc32)O[C@@H]1COP(=O)(O)OP(=O)(O)OP(=O)(O)O [3′-O-allyl-dATP]
Activity as polymerase substrate [1]: limited activity at high micromolar concentrations

Deprotection rate relative to compound Ib ([2]; faster than Ib at both deprotection wavelengths (302 and 365 nm)): approximately 3 fold
Structure (SMILES): CC(C)(C)[Si](C)(C)OC[C@H]1O[C@@H](n2cnc3c(N(Cc4ccccc4[N+](=O)[O-])Cc4ccccc4[N+](=O)[O-])ncnc32)C[C@@H]1O [IIb, N^6, N^6-Bis-(2-nitrobenzyl)-5’-O-tert-butyldimethylsilyl-2’deoxyadenosine]

DT1/2 (deprotection half-life time) at 302 nm [2]: 0.767 min
DT1/2 (deprotection half-life time) at 365 nm [2]: 2.4 min
Structure (SMILES): CC(C)(C)[Si](C)(C)OC[C@H]1O[C@@H](n2cnc3c(NCc4ccccc4[N+](=O)[O-])ncnc32)C[C@@H]1O [IIIb, N^6-(2-Nitrobenzyl)-5’-O-tert-butyldimethylsilyl-2’-deoxyadenosine]

Structure (SMILES): Nc1ncnc2c1ncn2[C@H]1C[C@H](O)[C@@H](COP(=O)(O)OP(=O)(O)OP(=O)(O)O)O1 [dATP, 2′-Deoxyadenosine triphosphate]
IC50 [3]: 1.6 ± 0.2 nM
IC50 (Bst DNA polymerase [4]): 1.2 ± 0.1 nM
IC50 [5]: 2.8 ± 0.2 nM

DT1/2 (deprotection half-life time) at 302 nm [2]: 1 min
DT1/2 (deprotection half-life time) at 365 nm [2]: 2.53 min
Structure (SMILES): CC(C)(C)[Si](C)(C)OC[C@H]1O[C@@H](n2cnc3c(N)ncnc32)C[C@@H]1OCc1ccccc1[N+](=O)[O-] [Compound Ib, 5’-O-tert-Butyldimethylsilyl-3’-O-(2-nitrobenzyl)-2’-deoxyadenosine]

Activity by DNA polymerase incorporation assays (Bst DNA polymerase [6]): inactive
Incorporation (Bst DNA polymerase [6]): did not show significant incorporation
Structure (SMILES): Nc1ncnc2c1ncn2[C@H]1C[C@H](OCc2ccccc2[N+](=O)[O-])[C@@H](COP(=O)(O)OP(=O)(O)OP(=O)(O)O)O1 [Ic, 3’-O-(2-Nitrobenzyl)-2’-deoxyadenosine-5’-triphosphate]

Activity by DNA polymerase incorporation assays (Bst DNA polymerase [6]): inactive
Incorporation (Bst DNA polymerase [6]): did not show significant incorporation
Structure (SMILES): O=[N+]([O-])c1ccccc1CN(Cc1ccccc1[N+](=O)[O-])c1ncnc2c1ncn2[C@H]1C[C@H](O)[C@@H](COP(=O)(O)OP(=O)(O)OP(=O)(O)O)O1 [IIc, N^6, N^6-Bis-(2-nitrobenzyl)-2’-deoxyadenosine-5’-triphosphate]
